The values that follow come from the EternaBench riboswitch data.

The test system of the data set is MS2 coat protein. The data set can be described thus: apparent Kd, MS2 coat protein; higher = weaker binding; RNA-MaP array. In outline:
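Incubations were done at room temperature with fluorescently labeled MS2 coat protein at 1.5 nM to 3 μM and designed RNAs transcribed on an Illumina sequencing chip from sequenced DNA templates, with or without input ligand. Apparent Kd is the median of binding curves fitted for each cluster. Designs with fewer than 10 measured clusters were excluded.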

[1] abbreviates: designed as: OFF switch for flavin mononucleotide, no ligand.
Where [2] appears, read: ligand present: flavin mononucleotide, designed as: OFF switch for flavin mononucleotide.
Where [3] appears, read: designed as: ON switch for theophylline, no ligand.
Where [4] appears, read: ligand present: theophylline, designed as: ON switch for theophylline.
The mark [5] stands for this setting: designed as: ON switch for flavin mononucleotide, no ligand.
Where [6] appears, read: ligand present: flavin mononucleotide, designed as: ON switch for flavin mononucleotide.
[7] abbreviates: designed as: ON switch for tryptophan, no ligand.
Where [8] appears, read: ligand present: tryptophan, designed as: ON switch for tryptophan.
[9] abbreviates: designed as: OFF switch for tryptophan, no ligand.
Where [10] appears, read: ligand present: tryptophan, designed as: OFF switch for tryptophan.

As usually defined, the apparent Kd is the concentration giving half-maximal binding under the conditions of the assay.

Take “UAUUAGUUAGAGAAGGUCCUUAGGCCGCGUAAGGAAGGAUAUCUGCAUCACGGGCCUCUGGCAACAUGAGGAUCACCCAUGUGG”: the “apparent Kd” value is, setting by setting: under setting [1], 96.8 nM; under setting [2], 156 nM.

For “ACCUUACAUGAGGAUCACCCAUGUCGUGAUACCAGAAACCACGUAUUCCCUUGGCAGCACACCCGUGAUGAGAUUGUCGGUUUUG”, the “apparent Kd” value amounted to 57.4 nM under setting [3] and 88 nM under setting [4].

“CGCCUACAGGUGUACUAUUGUGGUGAAGAUACCAGAUAGCCCAAUAUCCCUUGGCAGCUUCAGACAUGAGGAUCACCCAUGUAUC”: the “apparent Kd” value by setting is: (designed as: OFF switch for theophylline, no ligand) 15.5 nM; (ligand present: theophylline, designed as: OFF switch for theophylline) 27.6 nM.

In the case of “AUUGAACGUGCAGGAUAUCAAAACCGGAAUCGUUGAGAAGGGCAGUAAUCGGAGAGCACAUGAGGAUCACCCAUGUUCAAUCGA”, the “apparent Kd” value runs as follows: under setting [5], 15.9 nM; under setting [6], 9.32 nM.

Take “ACACACAUGAGGAUCACCCAUGUCUAUAUACGAGGACCGGUACGGCCGCCACUCGUGAGAUCGCGAGAGACAGCUUUGGGCUAGU”: the “apparent Kd” value by setting is: under setting [7], 14.6 nM; under setting [8], 19.2 nM.

Consider “CGAGUCUUAUAGAAGGUAGACAUGAGGAUCACCCAUGUACUGGCAACGAAUAGUCGUAGUACACCUAAGGAUAUAUGGGAUGAG”, for which the “apparent Kd” value reads like this: under setting [5], 74.7 nM; under setting [6], 52.3 nM.

On to “UCCGCGGAGACGGCCGCCACUGAGUGAGAAGUCGUGCUCUAACUACAUGAGGAUCACCCAUGUCCCAGGACCGGGUCGAAGUGUU”, for which the “apparent Kd” value under setting [7] was found to be 214 nM and the “apparent Kd” value under setting [8] was found to be 103 nM.

Regarding “GCGAGGAGGCAGAAGGACUAAAACACGCUACAAGUAGGAUAUGCAUCCUGCACACAUGAGGAUCACCCAUGUAGAUCCUAUCGC”, the “apparent Kd” value is, setting by setting: under setting [1], 78 nM; under setting [2], 151 nM.

For the sequence “CUCGUGUUAGGAUAUGACGUCCCGCGCUCCGUUAACUAAUUUCAGAAGGAACAUGAGGAUCACCCAUGUUGGUG”, the “apparent Kd” value reads like this: under setting [1], 150 nM; under setting [2], 59.7 nM.

With “UCACUGUUAGGAUAUCUCAUAGCAGUAGGUCAGCUAUUUUGAGAGAAGGAACAUGAGGAUCACCCAUGUAAAUA”, the “apparent Kd” value is 19.6 nM under setting [1] and 84.7 nM under setting [2].

“UAGCAGUUCACAGGAUAUAGUUUGCGAUAAGUUUAUUUAUGAGAGACAUGAGGAUCACCCAUGUACUAGAAGGGUGAGAAAUAA”: the “apparent Kd” value by setting is: under setting [5], 461 nM; under setting [6], 130 nM.

In the case of “AGCCCACAUGAGGAUCACCCAUGUACUUGGUCCUCAGGAUAUCUAGUUCCAUAUUACAAAAGAGAAGGGAGGAUUG”, the “apparent Kd” value turned out to be 110 nM under setting [5] and 14.6 nM under setting [6].

Regarding “GUGAUGCAGCAGAAGGGAUCGCUAAGGUUGUAAUCAGGAUAUGCAGUCGCUAGGGCGCCUCGACAUGAGGAUCACCCAUGUUUG”, the “apparent Kd” value stood at 52.7 nM under setting [1] and 61.7 nM under setting [2].

With “CUUCUUCGUGCAGGAUAUAAGGGAACACGAUGACAUGAGGAUCACCCAUGUUCUAUAAGCAGGCUUUAGAAGGGCAUUUUGGAU”, the “apparent Kd” value was determined as 27.1 nM under setting [5] and 20.1 nM under setting [6].

On to “GACAUAUGCUAUGCGCAGGCUACCCUCAGCCGAGGACCGGUACGGCCGCCACUCGUACUACCACAUGAGGAUCACCCAUGUUAUC”, for which the “apparent Kd” value worked out at 17.2 nM under setting [9] and 18.2 nM under setting [10].

Consider “CGUGAUCGCAGAAAGGAUAUUUGGCCUGUAACAUGAGGAUCACCCAUGUUCAAAUGUGACUUACUAAAGAAGGUUCGAAGAUCCAA”, for which the “apparent Kd” value is, setting by setting: under setting [5], 7.23 nM; under setting [6], 7.11 nM.

Turning to “AGCUAUUUUUGGGAGGAUAUUAUGAGCAGUACAUGAGGAUCACCCAUGUUAGUAAUAUACAUUGGUAAGAAGGCCCAAUCAUAAGG”, the “apparent Kd” value under setting [5] stood at 34.6 nM and the “apparent Kd” value under setting [6] worked out at 25.1 nM.

For “AUACCACCUUCGGCCGCCACUAUGUAUGGGUUCCCAACGUUGAAGGACAUGAGGAUCACCCAUGUUAGGACCGGGAAAAGUGCCU”, the “apparent Kd” value under setting [9] was 87.9 nM and the “apparent Kd” value under setting [10] was 161 nM.

For the sequence “ACCGUAUGGGAGAAGGAACUAUGUUAGACAUGAGGAUCACCCAUGUUCCAGAAUGUAGGGCUCAGUUAGGAUAUCCAAUUCAGA”, the “apparent Kd” value is, setting by setting: under setting [1], 11.1 nM; under setting [2], 21.8 nM.

For “ACUCAUGCAAAGGAUAUAACAGUUACAGACUGAUUAGAAGGUUGGACAUGAGGAUCACCCAUGUACGACGCGGU”, the “apparent Kd” value reads like this: under setting [1], 9.13 nM; under setting [2], 28.4 nM.

For the sequence “GUGUGGCGCUCAGGAUAUAGAAGGUCGCUAGUUCUAGAAGGGAGCAACGAGGUACCACAUGAGGAUCACCCAUGUUUGGUUGAC”, the “apparent Kd” value runs as follows: under setting [1], 15.4 nM; under setting [2], 13.3 nM.

As to “CCUUUAGAUGUGAGGAUAUGUACUUGACUUUCAUGACAGAAGGCACAUGAGGAUCACCCAUGUAGUGUCAUUGG”, the “apparent Kd” value by setting is: under setting [1], 10.4 nM; under setting [2], 36.4 nM.

“AACAGUAUUAUAGAUACCAGCAGGUCAUAAGACAUGAGGAUCACCCAUGUGAAUGAGGUAUGCCCUUGGCAGCUAUGAGGUCCUC”: the “apparent Kd” value under setting [3] was 173 nM and the “apparent Kd” value under setting [4] came out at 128 nM.

As to “AAUCGCCGUAAGAAGGCCACAUAAACAUGAGGAUCACCCAUGUACAGGCGACCUUUAUAUAAUGUGGAGGAUAUUAACUGCUUC”, the “apparent Kd” value reads like this: under setting [1], 36.2 nM; under setting [2], 90.5 nM.

Regarding “CACCUUCGUCAAGGAUAUGCGUAAUGUAUAAUCGCAGAAGGUGACGCGAUCUUCAUAACAUGAGGAUCACCCAUGUGGUGAACU”, the “apparent Kd” value turned out to be 436 nM under setting [1] and 312 nM under setting [2].

Regarding “GCUUUAUUAGGAUAUGUAACCGUUAACAUGAGGAUCACCCAUGUUGAUUCUCAAGAGACCACAGAAGGAAUAAAAG”, the “apparent Kd” value runs as follows: under setting [1], 289 nM; under setting [2], 240 nM.

With “AAAACAUGAGGAUCACCCAUGUUGAUCAAACACCAGACCAAGAGAAGGAUCAGCACCGAGUGAUGAAAGGAUAUCUAUUAACGG”, the “apparent Kd” value is, setting by setting: under setting [5], 39.2 nM; under setting [6], 23.8 nM.

Turning to “AUAGUGUAAGGAUAUGUAGAGAGCUAGAAAAUACAAACAAUACAGAAGGUACAUGAGGAUCACCCAUGUGAUUG”, the “apparent Kd” value reads like this: under setting [1], 14.4 nM; under setting [2], 26.3 nM.

In the case of “GGAUCGCUCUACAUGAGGAUCACCCAUGUGACUGAGCUAGAUAGAAGGAGAUGGCGAAAUACUUUCUAGGAUAUAUUGUAGCUA”, the “apparent Kd” value reads like this: under setting [1], 8.05 nM; under setting [2], 8.08 nM.

For the sequence “GCAAUUUGACGAGGAUAUGGUCUAUUUUUUUACCCAGAAGGCGUCGCCCACAUGAGGAUCACCCAUGUUCAUGGAUAGGAAAUA”, under setting [1], the “apparent Kd” value is 11.9 nM.

In the case of “AGAAUGACAAAAUUGCAACAUGAGGAUCACCCAUGUGAUACAAGAAGGACAAACCGCUCAAGAGUGUAGGAUAUUGUGGAAAUC”, the “apparent Kd” value under setting [5] is 25.6 nM and the “apparent Kd” value under setting [6] was 19.6 nM.

For the sequence “GCGACACUCACGGCCGCCACUGAUUAGCCCAGUAUGGAGCCCACACAUGAGGAUCACCCAUGUCACAGGACCGGGUGGGUCUAUU”, the “apparent Kd” value under setting [7] was determined as 25.8 nM and the “apparent Kd” value under setting [8] was determined as 26.8 nM.

Regarding “UGACACAUGAGGAUCACCCAUGUCGCGAAACGAGGACCGGUACGGCCGCCACUCGCACAAACUCCUCUCCAGCACCAGCUUUUAG”, the “apparent Kd” value is, setting by setting: under setting [7], 19.4 nM; under setting [8], 15.5 nM.

Take “GCCACGCUAGAAGGAUAUUUGCCAUAAGUACGGAAAGAAGGUCUCGCCGGAUCGAACAUGAGGAUCACCCAUGUGUGGGUCAGA”: the “apparent Kd” value is, setting by setting: under setting [5], 43.8 nM; under setting [6], 26 nM.

Regarding “GAACAAUGCCUAGGAUAUCUUACGAUUGAAAACAGAGAAGGAGGGACCGAACAUGAGGAUCACCCAUGUAGAUGUGGGACGUGG”, the “apparent Kd” value turned out to be 77.2 nM under setting [1] and 84.5 nM under setting [2].

Consider “AUAUAAUCAGGAUAUACAUGUUUCUUUAACACCGAGGCCGUACAUGAGGAUCACCCAUGUAGAAGGGAUUGCGG”, for which the “apparent Kd” value under setting [1] came out at 6.95 nM and the “apparent Kd” value under setting [2] worked out at 6.32 nM.

“AGUCCUCUGUACCCUGAUGCCCUCACUUUACGAGGACCGGUACGGCCGCCACUCGAAUCCCAACAUGAGGAUCACCCAUGUCGAC”: the “apparent Kd” value is 34.8 nM under setting [9] and 39.7 nM under setting [10].

As to “AUGAGAUGAGGAUAUACUGGGUCCGCAUUAGAAACUUAUCAACAUGAGGAUCACCCAUGUAGAAGGCAUGUGAG”, the “apparent Kd” value is 25.4 nM under setting [1] and 83.2 nM under setting [2].

Consider “UUUGCAGUCGAGAAGGCAAACACAUGAGGAUCACCCAUGUAGACGAGGUAUGUUAUUUCGGGAGUUGAGGAUAUCGUGGUAGGU”, for which the “apparent Kd” value under setting [5] came to 27.8 nM and the “apparent Kd” value under setting [6] turned out to be 13.8 nM.

As for “GUCUGGAUGUAGGAUAUGUGUCCGUGCUAGGGUACAGAAGGACAGACAUGAGGAUCACCCAUGUGGAUCAACCG”, the “apparent Kd” value under setting [1] turned out to be 22.6 nM and the “apparent Kd” value under setting [2] came to 38.2 nM.

On to “GCCAAGCUCUAAGGAUAUGUUCACACCGGUGAGACAGAAGGUAGUAGUGUACUGCACAUGAGGAUCACCCAUGUAAACGGAUAA”, for which the “apparent Kd” value worked out at 64.2 nM under setting [5] and 14.9 nM under setting [6].

In the case of “AAGUCGCAAGGAUAUACAGUAAGGGUUCGGAUGGGAAGCUUACAUGAGGAUCACCCAUGUAGAAGGUGCAUUCA”, the “apparent Kd” value is 26.9 nM under setting [1] and 31.4 nM under setting [2].

With “AGAACCCAGUAAGGAUAUGAUGAGUCUAUACAACAUGAGGAUCACCCAUGUCCGAGGAAACUAGAUCAGAAGGUACAAGAAAAG”, the “apparent Kd” value is, setting by setting: under setting [5], 73.8 nM; under setting [6], 17.6 nM.

In the case of “UGUUACAUGAGGAUCACCCAUGUCAGAUGGUCUGGCUAUUACAGAAGGAAUAAAGAACGUCGAGAUUAGGAUAUGUGUAGAUGA”, the “apparent Kd” value was 40.9 nM under setting [5] and 31.8 nM under setting [6].

As to “UUACUACAUGAGGAUCACCCAUGUGAAAAUUAAACGAAAAGUUAGGAUAUGAAUGGAAAUGCACCUCAGAAGGAACGCGACAAG”, the “apparent Kd” value was determined as 18.4 nM under setting [5] and 16.9 nM under setting [6].

As to “GCACUUAUAGCAGGAUAUCUUUAAACACCGAAAGGUAGCGGUACAUGAGGAUCACCCAUGUCAACAGAGAAGGGCUCAUAGUCU”, the “apparent Kd” value worked out at 11.1 nM under setting [5] and 8.63 nM under setting [6].

Turning to “CCAGGUUGAAUAGGAUAUCGAGUCCGUCACAUGAGGAUCACCCAUGUAUGCCAAGCUAGAGCGUGCGAGAAGGAUUAGGCCAUC”, the “apparent Kd” value under setting [6] was determined as 15.5 nM.
